Test results taken from ChEMBL document CHEMBL1154610, “Discovery and preclinical evaluation of [4-[[1-(3-fluorophenyl)methyl]-1H-indazol-5-ylamino]-5-methylpyrrolo[2,1-f][1,2,4]triazin-6-yl]carbamic acid, (3S)-3-morpholinylmethyl ester (BMS-599626), a selective and orally efficacious inhibitor of human epidermal growth factor receptor 1 and 2 kinases” (J Med Chem, 2009).

Experiments:
[1] = target: Epidermal growth factor receptor (Homo sapiens, UniProt P00533); assay: Inhibition of human recombinant HER1 expressed in Sf9 cells by liquid scintillation counting
[2] = target: Receptor tyrosine-protein kinase erbB-2 (Homo sapiens, UniProt P04626); assay: Inhibition of human recombinant HER2 expressed in Sf9 cells by liquid scintillation counting
BT-474 = assay: Antiproliferative activity against human BT474 cells after 72 hrs by MTT assay; type: functional, cell-based; settings: BT-474, 72 h
In short: (§1)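 Cell proliferation IC50 reported as the mean of three independent determinations. BT474 is a breast line (HER2+++/HER1+); A2780 serves as a HER-independent control.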

NCI-N87 = assay: Antiproliferative activity against human NCI-N87 cells after 72 hrs by MTT assay; type: functional, cell-based; settings: NCI-N87, 72 h
[3] = Antiproliferative activity against mouse SAL2 cells after 72 hrs by MTT assay; type: functional, cell-based; settings: SAL2, 72 h
[4] = AUC (0 to 4 hrs) in BALB/c mouse at 50 mg/kg, po; type: ADME, organism-based; parameters: time < 4 hr, dose 50 mg/kg, route oral; settings: plasma
[5] = Cmax in BALB/c mouse at 50 mg/kg, po; type: ADME, organism-based; parameters: dose 50 mg/kg, route oral; settings: in vivo
Mus musculus = assay: Plasma concentration in BALB/c mouse at 50 mg/kg, po; type: ADME, organism-based; parameters: dose 50 mg/kg, route oral; settings: in vivo
In short: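 Compound given orally at 50 mg/kg as a solution in PEG400/Tween80/water (40:10:50) to three Balb/C mice. Plasma sampled over 4 h after dosing; AUC(0-4h), Cmax and 4 h concentration reported.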

A2780 = assay: Antiproliferative activity against human A2780 cells after 72 hrs by MTT assay; type: functional, cell-based; settings: A2780, 72 h; in short: as §1
[6] = Metabolic stability in mouse liver microsomes assessed per mg of protein at 10 uM after 10 mins; type: ADME, Microsome
In short: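 Mouse liver microsomes incubated with compound at 10 µM for 10 min; metabolic rate expressed as nmol/min/mg protein.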

Epidermal growth factor receptor, sequence (P00533 whole entry): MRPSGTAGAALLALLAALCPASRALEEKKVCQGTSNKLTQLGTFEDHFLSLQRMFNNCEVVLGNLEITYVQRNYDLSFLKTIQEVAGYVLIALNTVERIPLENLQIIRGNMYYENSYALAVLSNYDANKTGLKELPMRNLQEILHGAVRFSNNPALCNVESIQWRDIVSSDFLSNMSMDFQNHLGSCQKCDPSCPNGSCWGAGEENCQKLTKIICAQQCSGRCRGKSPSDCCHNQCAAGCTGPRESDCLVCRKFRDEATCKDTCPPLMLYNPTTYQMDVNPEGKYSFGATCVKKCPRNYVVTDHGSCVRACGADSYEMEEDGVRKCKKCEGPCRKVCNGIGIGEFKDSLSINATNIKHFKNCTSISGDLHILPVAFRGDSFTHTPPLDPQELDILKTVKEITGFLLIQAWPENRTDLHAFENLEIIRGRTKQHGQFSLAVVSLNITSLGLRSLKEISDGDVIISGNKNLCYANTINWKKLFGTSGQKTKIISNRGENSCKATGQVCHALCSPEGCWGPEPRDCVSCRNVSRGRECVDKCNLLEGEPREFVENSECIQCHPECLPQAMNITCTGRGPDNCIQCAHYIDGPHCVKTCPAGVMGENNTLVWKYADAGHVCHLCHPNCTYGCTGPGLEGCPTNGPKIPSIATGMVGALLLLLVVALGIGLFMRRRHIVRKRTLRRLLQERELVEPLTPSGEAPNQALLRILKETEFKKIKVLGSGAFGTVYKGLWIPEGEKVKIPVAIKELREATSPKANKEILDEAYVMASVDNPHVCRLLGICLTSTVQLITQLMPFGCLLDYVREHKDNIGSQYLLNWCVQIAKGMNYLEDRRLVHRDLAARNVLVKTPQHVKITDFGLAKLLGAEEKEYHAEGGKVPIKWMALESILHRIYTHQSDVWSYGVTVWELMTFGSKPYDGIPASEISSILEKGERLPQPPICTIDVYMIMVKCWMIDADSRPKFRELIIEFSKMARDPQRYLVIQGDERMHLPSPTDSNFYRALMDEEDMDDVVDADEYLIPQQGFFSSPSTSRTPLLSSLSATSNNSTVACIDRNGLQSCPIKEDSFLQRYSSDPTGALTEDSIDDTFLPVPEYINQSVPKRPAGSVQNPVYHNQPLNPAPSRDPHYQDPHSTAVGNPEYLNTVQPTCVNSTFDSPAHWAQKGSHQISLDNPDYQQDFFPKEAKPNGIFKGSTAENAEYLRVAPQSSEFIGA
Receptor tyrosine-protein kinase erbB-2, sequence (P04626 whole entry): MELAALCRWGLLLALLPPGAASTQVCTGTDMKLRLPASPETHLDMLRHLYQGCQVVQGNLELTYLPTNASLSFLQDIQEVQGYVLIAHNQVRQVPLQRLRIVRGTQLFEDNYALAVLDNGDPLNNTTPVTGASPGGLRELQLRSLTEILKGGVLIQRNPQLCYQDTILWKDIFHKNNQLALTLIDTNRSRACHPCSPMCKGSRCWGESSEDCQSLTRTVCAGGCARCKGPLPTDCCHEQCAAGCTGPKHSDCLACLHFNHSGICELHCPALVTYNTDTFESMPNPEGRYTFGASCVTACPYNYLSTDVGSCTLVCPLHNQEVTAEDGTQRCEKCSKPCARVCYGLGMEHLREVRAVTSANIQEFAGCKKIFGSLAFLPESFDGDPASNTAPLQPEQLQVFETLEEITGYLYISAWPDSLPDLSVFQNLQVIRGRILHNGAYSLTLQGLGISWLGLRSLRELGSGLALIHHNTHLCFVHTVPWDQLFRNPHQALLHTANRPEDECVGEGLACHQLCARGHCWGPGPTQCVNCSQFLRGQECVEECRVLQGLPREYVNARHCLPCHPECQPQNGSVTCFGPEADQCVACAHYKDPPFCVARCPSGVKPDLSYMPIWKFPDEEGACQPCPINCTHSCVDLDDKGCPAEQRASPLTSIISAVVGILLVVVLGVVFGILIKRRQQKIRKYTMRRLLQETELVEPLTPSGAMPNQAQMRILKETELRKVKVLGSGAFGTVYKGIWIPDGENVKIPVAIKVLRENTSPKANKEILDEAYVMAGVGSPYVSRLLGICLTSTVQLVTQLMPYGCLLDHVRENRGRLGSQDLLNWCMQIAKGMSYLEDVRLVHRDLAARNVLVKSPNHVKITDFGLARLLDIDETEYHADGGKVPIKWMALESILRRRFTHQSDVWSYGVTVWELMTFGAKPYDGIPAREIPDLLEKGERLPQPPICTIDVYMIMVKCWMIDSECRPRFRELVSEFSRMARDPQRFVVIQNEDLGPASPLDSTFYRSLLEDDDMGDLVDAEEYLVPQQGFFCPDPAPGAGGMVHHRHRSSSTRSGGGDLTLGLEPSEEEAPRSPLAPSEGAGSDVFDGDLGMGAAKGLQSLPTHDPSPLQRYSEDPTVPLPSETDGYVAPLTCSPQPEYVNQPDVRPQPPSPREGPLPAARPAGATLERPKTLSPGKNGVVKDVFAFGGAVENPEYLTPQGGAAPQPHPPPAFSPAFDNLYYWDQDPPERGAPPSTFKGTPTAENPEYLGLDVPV

| Structure (SMILES) | IC50 [1] | IC50 [2] | IC50 (BT-474) | IC50 (NCI-N87) | IC50 [3] | AUC(0-t) at 4 h [4] | Cmax [5] | concentration (Mus musculus) | IC50 (A2780) | Stability [6] |
| --- | --- | --- | --- | --- | --- | --- | --- | --- | --- | --- |
| CCC1=C2C(Nc3ccc4c(cnn4Cc4ccccc4)c3)=NC=NC2N=C1NC(=O)OCCN1CCOCC1 (centres undefined) | 0.111 µM | 0.077 µM | 0.55 µM | 0.52 µM | 0.5 µM | 29 µM·h | 11000 nM | 4900 nM |  |  |
| CCc1c(NC(=O)OC[C@@H]2COCCN2)cn2ncnc(Nc3ccc4c(cnn4Cc4ccccc4)c3)c12 | 0.033 µM | 0.021 µM | 0.42 µM | 0.35 µM | 0.17 µM | 11 µM·h | 3500 nM | 2600 nM | 4.51 µM | 0.14 nmol/min |
| CCC1=C2C(Nc3ccc4c(cnn4Cc4ccccc4)c3)=NC=NC2N=C1NC(=O)OCC1CCNCC1 (centres undefined) | 0.03 µM | 0.023 µM | 0.09 µM | 0.17 µM | 0.13 µM | 1.3 µM·h | 450 nM | 260 nM |  |  |
| CCC1=C2C(Nc3ccc4c(cnn4Cc4cccc(F)c4)c3)=NC=NC2N=C1NC(=O)OC[C@@H]1COCCN1 (some centres undefined) | 0.023 µM | 0.022 µM | 0.19 µM | 0.34 µM | 0.23 µM | 16.2 µM·h | 5100 nM | 5100 nM | 8.07 µM | 0.01 nmol/min |
| CCC1=C2C(Nc3ccc4c(cnn4Cc4ccccc4)c3)=NC=NC2N=C1NC(=O)OCCN1CCNCC1 (centres undefined) | 0.021 µM | 0.018 µM | 0.071 µM | 0.1 µM | 0.25 µM | 0.62 µM·h | 300 nM | 300 nM |  | 0.1 nmol/min |
| CCC1=C2C(Nc3ccc4c(cnn4Cc4ccccc4)c3)=NC=NC2N=C1NC(=O)OCCn1ccnc1 (centres undefined) | 0.04 µM | 0.044 µM | 0.86 µM | 0.98 µM | 0.46 µM | 36 µM·h | 9900 nM | 9900 nM | > 5 µM |  |
| CCC1=C2C(Nc3ccc4c(cnn4Cc4ccccc4)c3)=NC=NC2N=C1NC(=O)OCC1CCCNC1 (centres undefined) | 0.038 µM | 0.029 µM | 0.31 µM | 0.32 µM | 0.48 µM | 3.6 µM·h | 1200 nM | 1200 nM | 3.9 µM |  |
| CCC1=C2C(Nc3ccc4c(cnn4Cc4ccccc4)c3)=NC=NC2N=C1NC(=O)O[C@H]1CC[C@@](C)(N)CC1 (some centres undefined) | 0.019 µM | 0.02 µM | 0.13 µM | 0.17 µM | 0.37 µM | 1.76 µM·h | 480 nM | 460 nM | 5.22 µM | 0.02 nmol/min |
| CCC1=C2C(Nc3ccc4c(cnn4Cc4ccccc4)c3)=NC=NC2N=C1NC(=O)OCCN1CCCCC1 (centres undefined) | 0.038 µM | 0.028 µM | 0.31 µM | 0.39 µM | 0.38 µM | 5.5 µM·h | 1700 nM | 1300 nM |  | 0.27 nmol/min |
| CCC1=C2C(Nc3ccc4c(cnn4Cc4ccccc4)c3)=NC=NC2N=C1NC(=O)OCCC1CCNCC1 (centres undefined) | 0.044 µM | 0.037 µM | 0.13 µM | 0.21 µM | 0.49 µM | 0.53 µM·h | 250 nM | 110 nM |  |  |
| CCC1=C2C(Nc3ccc4c(cnn4Cc4ccccc4)c3)=NC=NC2N=C1NC(=O)OCC1CCCCN1 (centres undefined) | 0.045 µM | 0.03 µM | 0.47 µM | 0.43 µM | 0.25 µM | 7.2 µM·h | 2300 nM | 2300 nM | 4.75 µM |  |
